MPTP inh: permeability transition pore inhibition; 360,000 compounds, 1.4% hits; isolated mouse mitochondria, Ca2+ swelling absorbance, 30 min; AID 602449; inhibition, % at 10 µM;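 active means inhibition of 50% or more, scaled per plate between neutral and stimulator controls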;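 further: 0% = DMSO wells given calcium and 100% = 1 mM EGTA wells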
NR3A LBD binder: modulates the human NR3A ligand-binding domain | 340,000 compounds, 2.5% hits | AID 1259313 | Tm shift relative to glycine control, % at 25 µM | NR3A LBD differential scanning fluorimetry, Tm shift; 0% = protein alone, 100% = glycine-bound protein;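 active means melting temperature shift of at least 10% of the positive control shift, at one fixed dose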
UPR XBP1 act: activators of adaptive arm of unfolded protein response (XBP1) | 330,000 compounds, 0.33% hits | activation, % at 20 µM | CHO-XBP1 luciferase reporter, IRE1-XBP1 UPR activation, luminescence; percent of tunicamycin response, DMSO as zero | AID 463104;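 active means versus positive control, 20 µM dose yields 30% or more activation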;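 further: 100% = tunicamycin at 10 µg/mL and 0% = DMSO only wells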
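Assay system: IRE1-XBP1 luciferase reporter CHO line. Input: 1000 cells/well. Buffer or medium: F12 with 10% serum. Doses: 20 µM, 1% DMSO. Times: overnight seeding at 37 °C, 6 h compound treatment at 37 °C. Technique: Steady-Glo luciferase glow luminescence, 10 min after reagent addition.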
CHOP inhibitor: blocks CHOP induction under ER stress. CHO-K1 CHOP-promoter luciferase, tunicamycin-induced, 15-18 h. inhibition, % at 10 µM. 220,000 compounds, 3.8% hits. AID 2732;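 active means compounds that reduced the stress-induced luciferase reporter signal by more than about 70% of percent inhibition, limit read from the data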;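 further: 0% = tunicamycin plus vehicle and 100% = wells without tunicamycin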
aDG glyco up: alpha-DG glycosylation activation | 360,000 compounds, 0.22% hits | Pro5-aDG cells, alpha-DG glycosylation AlphaScreen (IIH6); 0% Pro5, 100% B10-LARGE cell signal | AID 624168 | activation, % at 10 µM;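 active means activation of at least 8% versus controls, or a plate z-score of at least 8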;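 further: Pro5 are CHO cells carrying HIG-tagged alpha-DG that lacks glycosylation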
CHOP UPR activ: apoptotic UPR (CHOP) activation; CHO-CHOP luciferase reporter, luminescence; percent of tunicamycin response over DMSO baseline; activation, % at 10 µM; 330,000 compounds, 0.34% hits;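 active means at 10 µM dose, activation of 40% or more, normalized to positive control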;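 further: 100% = tunicamycin at 10 µg/mL and 0% = DMSO alone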
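System: CHO-CHOP luciferase reporter cell line; amount: 500 cells/well; buffer or medium: F12 medium containing 10% fetal bovine serum; incubation: 6 h compound exposure at 37 °C after overnight seeding; measured by: luciferase luminescence after 10 min with Steady-Glo reagent; evaluation: % reporter activation, DMSO baseline versus tunicamycin full activation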
* hit, by the source's call; / = no result shown; ! = a repeat was not active. A selection: hits, their analogues and other compounds. The true share with any hit is near 5.6%.

SMILES	MPTP inh	NR3A LBD binder	UPR XBP1 act	CHOP inhibitor	aDG glyco up	CHOP UPR activ
Cc1cc(NC(=O)c2cc3ccccc3o2)ccc1NC(=O)c1ccccc1	0.2	16.2*	-3.0	/	0.1	2.4
O=C(c1ccc(Cl)c(S(=O)(=O)NCc2cccnc2)c1)N1CCCC1	-1.6	-3.0	-0.1	/	-0.2	-1.9
COc1ccc(-n2c(-c3ccc(Br)cc3)c[n+]3c2SC(C)C3)cc1 (stereo not given)	4.6	-2.9	-3.1	-25.2	-0.1	-1.6
O=C(Nc1cccc(NC(=O)c2ccco2)c1)c1cccc(Br)c1	1.0	14.8*	-3.5	/	0.2	0.1
O=C(OCc1nnc(-c2ccc(Cl)cc2)o1)c1ccc(O)cc1	0.0	-6.1	1.0	20.3	-0.4	3.3
C[C@@H]1CC[C@]2(C(=O)O)CC[C@]3(C)C(=CCC4[C@]56CC[C@@](O)(OC5)C(C)(C)C6CC[C@]43C)C2[C@H]1C (stereo not given in full)	-2.6	-3.0	-0.2	/	-0.3	1.6
CC(Oc1ccccc1F)C(=O)Nc1ccc2ccccc2c1 (stereo not given)	1.1	-11.6	1.6	88.0*	0.3	0.6
CCn1c(SCC(=O)Nc2cccc(S(=O)(=O)N(C)c3ccccc3)c2)nnc1C1CC1	-0.5	-0.8	-4.5	/	0.1	-1.1
CCOC(=O)c1c(CC(C)C)csc1/N=C/C1C(=O)CC(C)(C)CC1=O	2.3	6.3	4.7	71.8*	-0.4	-1.0
CNC(=O)c1ccc(-c2ccc(OC)cc2)s1	0.4	-15.1	2.7	-1.3	0.1	1.7
COc1ccccc1Cc1c(-c2ccc(C#N)cc2)nc2ccc(C)cn12	-1.1	/	/	/	0.7	/
Cc1c(Nc2cc(N3CCOCC3)c3nonc3c2[N+](=O)[O-])c(=O)n(-c2ccccc2)n1C	/	/	/	-4.1	/	/
Cc1nc(C2CCC3C4CCC5=CC(=O)CC[C@]5(C)C4CC[C@]23C)cs1 (stereo not given in full)	/	/	4.1	75.9*	/	7.1
CC(C)Sc1nc2sccc2c(=O)n1-c1ccccc1	-0.3	-6.1	10.1	/	0.0	0.2
O=C(c1ccc2c(=O)n(Cc3ccc4c(c3)OCO4)c(=S)[nH]c2c1)N1CCCCC1	8.3	-1.1	-1.0	91.9*	0.2	3.8
Cc1c(N/N=C(\C#N)C(=O)c2ccccc2)c(=O)n(-c2ccccc2)n1C	-1.7	-5.4	/	53.7	0.3	/
CCOCCCNS(=O)(=O)c1ccc(NC(=O)c2ccc(OC)c([N+](=O)[O-])c2)cc1	0.2	16.6*	-2.0	2.3	0.7	-2.2
Cc1ccc2nc(NC(=O)CNS(=O)(=O)c3ccc(Br)s3)sc2c1	15.7	-1.4	0.2	3.3	0.0	-0.5
CC(CCC(=O)O)C1CCC2C3CC(O)C4CC(O)CC[C@]4(C)C3CCC12C (stereo not given in full)	-0.8	0.8	/	/	0.3	/
Cn1c(CNC(=O)C(Cc2ccccc2)NC(=O)c2ccccc2F)cc(=O)n(C)c1=O (stereo not given)	1.0	-8.0	-3.3	/	0.4	0.3
COc1ccc(C(=O)Nc2ccc(S(=O)(=O)N3CCCC3)cc2)cc1	-0.6	14.4*	-1.0	7.0	-0.2	3.2
CC(C)C[C@H](NC(=O)c1nc[nH]c1C(=O)NCC(=O)OC(C)(C)C)C(=O)OC(C)(C)C	-1.8	-6.6	1.5	83.8*	-0.5	-1.7
Cc1ccc(NCC(=O)N/N=C/c2c[nH]c3ccccc23)cc1	1.9	24.0*	2.8	10.0	0.2	-2.3
CCCC(c1nnnn1C(C)(C)CC)N(Cc1ccco1)Cc1cc2ccc(OC)cc2[nH]c1=O (stereo not given)	-2.0	-5.8	/	90.6*	0.1	/
CC1(C)CNc2cc([N+](=O)[O-])ccc2S1	5.7	-0.9	0.9	85.0*	0.3	3.0
SMILES	MPTP inh	NR3A LBD binder	UPR XBP1 act	CHOP inhibitor	aDG glyco up	CHOP UPR activ
CCOC(=O)C(=O)NCc1ccc(/C=C2/N=C(C)C(C(=O)OCC)=C2O)o1	1.2	0.6	-2.2	5.9	0.0	-1.0
CCCCCc1c(C)nc(Nc2ccc(F)cc2)[nH]c1=O	37.7	-0.4	-2.4	82.4*	2.1	-0.1
CCc1cccc(CC)c1NC(=O)COC(=O)/C(C#N)=C/c1ccc(OC)cc1	1.2	6.7	-1.5	75.0*	-0.3	0.7
COc1cccc(-c2nc(-c3ccc(NC(=O)c4cccs4)cc3)no2)c1	2.9	14.7*	-2.1	-22.1	0.5	1.8
OC(CNCc1ccccc1)COc1ccccc1 (stereo not given)	-1.3	1.6	-1.2	/	-0.2	0.2
O=C1CC(c2ccc(Cl)cc2)CC(=O)C1CS(=O)(=O)c1ccccc1 (stereo not given)	-1.7	-7.4	-2.1	14.0	-0.6	-1.4
COc1ccc(NC(=O)C(OC(=O)Cn2cnc3c2c(=O)n(C)c(=O)n3C)c2ccccc2)cc1Cl (stereo not given)	-0.3	-8.1	/	/	-0.3	/
CCSc1nnc(NC(=O)CN2C(=O)NC3(CCCC3)C2=O)s1	0.4	1.8	-1.4	/	0.1	-3.6
Cc1ccc(CN=c2c([N+](=O)[O-])nn(-c3ccc4c(c3)OCCO4)n2O)cc1	1.9	13.0*	1.4	24.3	0.3	3.1
COc1cccc(C(=O)/C=C/Nc2ccc(S(=O)(=O)Nc3cccc(C(C)=O)c3)cc2)c1	30.3	12.6*	4.5	61.3	3.3	9.8
COc1cccc(S(=O)(=O)N2CCN(Cc3ccc4c(c3)OCO4)CC2)c1	1.5	14.4*	-6.0	/	0.1	0.6
O=C(CCCN1C(=O)/C(=C/c2ccccc2Cl)SC1=S)Nc1ccccn1	-0.2	1.3	-5.5	91.2*	0.7	-4.1
CCOC(=O)c1cnc(-n2nc(C)cc2C)nc1N(C)C	-0.2	0.8	-2.8	-39.1	0.5	-0.1
O=C(CN1CCN(Cc2ccccc2)CC1)c1ccc(Br)cc1	1.5	11.2*	/	0.2	-0.2	/
COc1ccc(NC(=O)CCN2C(=O)C3CC=C(Cl)CC3C2=O)cc1 (stereo not given)	0.0	31.6*	-1.7	-7.2	0.1	2.4
NC(=O)c1ccsc1NC(=O)COC(=O)c1ccc(Cl)c(N)c1	-1.1	23.2*	-0.4	/	-0.4	1.1
C[C@H]1[C@H](C)CC[C@]2(C)CC[C@]3(C)C(=CC[C@@H]4[C@@]5(C)CC[C@@H](O)[C@](C)(C(=O)O)[C@@H]5CC[C@]43C)[C@H]12	/	/	/	1.5	/	/
COc1ccc(CN2CCC[C@]3(N[C@H](c4ccccc4)[C@@H]4C(=O)N(C)C(=O)[C@@H]43)C2=O)cc1	-0.6	/	/	/	-0.1	/
COc1ccc([C@H]2N[C@]3(CCCN(Cc4ccc(C(F)(F)F)cc4)C3=O)[C@H]3C(=O)N(Cc4ccccc4)C(=O)[C@@H]23)cc1	-0.9	/	/	/	0.0	/
CC1CCc2c(sc(NC(=O)c3ccccc3C(=O)O)c2C#N)C1 (stereo not given)	-1.9	0.2	-2.8	-20.1	-0.2	0.0
COc1ccc(C)cc1N(C(=O)c1ccc(F)cc1)c1nc2ccccc2s1	3.0	11.5*	-2.0	9.7	0.2	0.8
Cc1ccc(NC(=O)Nc2sc(=S)n(C)c2C)cc1	0.3	12.2*	2.1	-6.1	0.8	1.4
COCCNC(=O)C(=O)NCC1OCCN1S(=O)(=O)c1ccc(C)cc1 (stereo not given)	-1.0	14.1*	-2.8	/	-0.2	0.1
